Test results from ChEMBL document CHEMBL1828538, “Synthesis and pharmacological evaluation of indole-based sigma receptor ligands” (Eur J Med Chem, 2011).
Activity calls are given as the source filed them.

Key:
[1] = molecular target: 5-hydroxytryptamine receptor 2A (Homo sapiens, UniProt P28223); experiment: Displacement of […] from human 5HT2A receptor expressed in HEK cells; format: cell-based, HEK293
[2] = molecular target: Histamine H1 receptor (Homo sapiens) (UniProt P35367); experiment: Displacement of radioligand from histamine H1 receptor assessed as 50% receptor inhibition at 10^-7 M
Sequence of Histamine H1 receptor (Homo sapiens) (P35367 whole entry): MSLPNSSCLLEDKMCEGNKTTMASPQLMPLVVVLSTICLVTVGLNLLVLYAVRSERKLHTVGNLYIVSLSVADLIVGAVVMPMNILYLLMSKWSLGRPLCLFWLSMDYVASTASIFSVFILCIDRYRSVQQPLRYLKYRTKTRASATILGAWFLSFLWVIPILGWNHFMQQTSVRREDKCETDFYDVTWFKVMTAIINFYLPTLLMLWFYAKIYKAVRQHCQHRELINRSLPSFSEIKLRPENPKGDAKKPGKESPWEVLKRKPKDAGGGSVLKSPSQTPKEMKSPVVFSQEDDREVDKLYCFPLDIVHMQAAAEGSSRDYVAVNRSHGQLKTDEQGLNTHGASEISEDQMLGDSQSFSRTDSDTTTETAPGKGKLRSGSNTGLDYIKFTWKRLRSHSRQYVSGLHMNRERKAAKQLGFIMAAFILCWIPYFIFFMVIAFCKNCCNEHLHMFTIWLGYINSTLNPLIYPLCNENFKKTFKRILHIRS
Method in brief: (§1)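 Part of a contracted (NovaScreen) panel of 64 radioligand/enzyme assays, with the test compound run at 10⁻⁵ M and 10⁻⁷ M. Each assay was scored by whether radioligand displacement exceeded 50% at each concentration.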

[3] = molecular target: T1, Muscarinic acetylcholine receptor M2 (Homo sapiens) (UniProt P08172); experiment: Displacement of radioligand from muscarinic M2 receptor assessed as 50% receptor inhibition at 10^-7 M; method in brief: as §1
T1 sequence (whole entry): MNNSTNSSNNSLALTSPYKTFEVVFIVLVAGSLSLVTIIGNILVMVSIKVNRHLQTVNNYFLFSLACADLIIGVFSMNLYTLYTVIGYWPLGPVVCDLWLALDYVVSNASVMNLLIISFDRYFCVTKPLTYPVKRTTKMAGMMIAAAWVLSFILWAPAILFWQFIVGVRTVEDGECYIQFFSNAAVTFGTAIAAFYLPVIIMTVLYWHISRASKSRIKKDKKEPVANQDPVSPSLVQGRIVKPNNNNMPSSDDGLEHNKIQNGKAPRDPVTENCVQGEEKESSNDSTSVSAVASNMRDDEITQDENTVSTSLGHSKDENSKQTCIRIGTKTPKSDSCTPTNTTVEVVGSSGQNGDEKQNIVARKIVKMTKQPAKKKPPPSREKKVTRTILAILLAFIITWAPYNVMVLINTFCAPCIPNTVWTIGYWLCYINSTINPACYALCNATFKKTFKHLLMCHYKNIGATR

[4] = Displacement of radioligand from dopamine D4.2 receptor assessed as 50% receptor inhibition at 10^-5 M; method in brief: as §1
[5] = Displacement of radioligand from adrenergic alpha1 receptor assessed as 50% receptor inhibition at 10^-7 M; method in brief: as §1
[6] = Displacement of radioligand from adrenergic alpha1 receptor assessed as 50% receptor inhibition at 10^-5 M; method in brief: as §1
[7] = Displacement of radioligand from muscarinic receptor assessed as 50% receptor inhibition at 10^-7 M; method in brief: as §1
[8] = Displacement of radioligand from adrenergic beta1 receptor assessed as 50% receptor inhibition at 10^-5 M; method in brief: as §1
[9] = molecular target: T2, Muscarinic acetylcholine receptor M1 (Homo sapiens) (UniProt P11229); experiment: Displacement of radioligand from muscarinic M1 receptor assessed as 50% receptor inhibition at 10^-5 M; method in brief: as §1
T2 sequence (whole entry): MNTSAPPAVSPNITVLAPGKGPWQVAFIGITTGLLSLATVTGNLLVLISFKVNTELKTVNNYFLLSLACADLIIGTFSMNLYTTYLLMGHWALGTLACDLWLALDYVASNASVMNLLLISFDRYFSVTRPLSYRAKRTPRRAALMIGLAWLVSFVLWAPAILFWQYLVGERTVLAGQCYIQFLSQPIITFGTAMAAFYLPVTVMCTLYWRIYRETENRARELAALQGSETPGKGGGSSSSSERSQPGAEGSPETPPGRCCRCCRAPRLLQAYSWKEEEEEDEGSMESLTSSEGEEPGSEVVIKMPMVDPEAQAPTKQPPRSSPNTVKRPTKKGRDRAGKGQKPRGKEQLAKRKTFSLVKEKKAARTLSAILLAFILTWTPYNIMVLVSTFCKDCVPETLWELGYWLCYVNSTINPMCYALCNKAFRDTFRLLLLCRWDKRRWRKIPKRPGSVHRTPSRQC

D(1A) dopamine receptor = D(1A) dopamine receptor (Homo sapiens, UniProt P21728); experiment: Displacement of [3H]SCH-23390 from human D1 receptor in cell-based assay
Sequence of D(1A) dopamine receptor (P21728 whole entry): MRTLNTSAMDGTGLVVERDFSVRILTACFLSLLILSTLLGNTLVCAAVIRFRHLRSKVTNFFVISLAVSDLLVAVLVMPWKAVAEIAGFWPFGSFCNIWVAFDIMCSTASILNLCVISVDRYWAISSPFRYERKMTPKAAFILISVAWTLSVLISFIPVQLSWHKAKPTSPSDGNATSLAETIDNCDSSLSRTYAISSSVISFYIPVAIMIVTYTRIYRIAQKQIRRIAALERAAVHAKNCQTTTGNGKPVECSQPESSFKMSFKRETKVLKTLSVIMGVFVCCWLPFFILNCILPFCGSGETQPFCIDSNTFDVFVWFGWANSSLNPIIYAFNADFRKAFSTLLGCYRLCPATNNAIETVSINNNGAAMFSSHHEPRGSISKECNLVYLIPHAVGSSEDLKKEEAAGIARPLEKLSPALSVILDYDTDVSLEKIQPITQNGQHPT
Method in brief: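 LhD1 cells were labelled with 0.18 nM [3H]SCH-23390, with 1 μM SCH-23390 for nonspecific binding. Ki was from standard assay conditions, as mean ± SEM of replicates. A value >10000 nM denotes under 30% displacement at that concentration.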

[10] = molecular target: Histamine H1 receptor (Homo sapiens) (UniProt P35367); experiment: Displacement of radioligand from histamine H1 receptor assessed as 50% receptor inhibition at 10^-5 M; method in brief: as §1
[11] = Displacement of radioligand from sodium channel site 2 assessed as 50% receptor inhibition at 10^-5 M; method in brief: as §1
[12] = molecular target: Cannabinoid receptor 2 (Homo sapiens) (UniProt P34972); experiment: Displacement of radioligand from cannabinoid CB2 receptor assessed as 50% receptor inhibition at 10^-5 M; method in brief: as §1
Sequence of Cannabinoid receptor 2 (Homo sapiens) (P34972 whole entry): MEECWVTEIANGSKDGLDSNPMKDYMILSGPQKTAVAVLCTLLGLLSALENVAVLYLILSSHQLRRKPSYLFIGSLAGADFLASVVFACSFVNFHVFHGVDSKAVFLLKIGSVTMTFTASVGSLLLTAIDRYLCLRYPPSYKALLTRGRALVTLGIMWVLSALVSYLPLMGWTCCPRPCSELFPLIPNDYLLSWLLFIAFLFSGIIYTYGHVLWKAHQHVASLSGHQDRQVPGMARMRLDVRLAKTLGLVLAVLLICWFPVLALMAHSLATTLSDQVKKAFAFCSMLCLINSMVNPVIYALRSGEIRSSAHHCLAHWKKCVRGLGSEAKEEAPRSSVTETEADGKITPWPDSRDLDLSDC

[13] = Displacement of radioligand from BZT-sensitive L-type calcium channel assessed as 50% receptor inhibition at 10^-5 M; method in brief: as §1
[14] = molecular target: Mu-type opioid receptor (Homo sapiens) (UniProt P35372); experiment: Displacement of radioligand from opioid mu receptor assessed as 50% receptor inhibition at 10^-7 M; method in brief: as §1
Sequence of Mu-type opioid receptor (Homo sapiens) (P35372 whole entry): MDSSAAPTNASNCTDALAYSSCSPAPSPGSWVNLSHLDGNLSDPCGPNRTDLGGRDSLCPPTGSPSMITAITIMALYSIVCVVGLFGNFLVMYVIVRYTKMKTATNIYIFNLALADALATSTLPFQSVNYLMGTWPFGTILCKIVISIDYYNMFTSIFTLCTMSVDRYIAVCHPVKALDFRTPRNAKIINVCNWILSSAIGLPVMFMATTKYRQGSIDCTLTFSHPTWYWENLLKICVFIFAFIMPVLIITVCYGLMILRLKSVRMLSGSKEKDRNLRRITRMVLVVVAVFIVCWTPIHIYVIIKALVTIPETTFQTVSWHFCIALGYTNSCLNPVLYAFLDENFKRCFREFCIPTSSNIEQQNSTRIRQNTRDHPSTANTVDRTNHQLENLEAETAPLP

[15] = molecular target: Sodium-dependent dopamine transporter (Homo sapiens, UniProt Q01959); experiment: Displacement of [125I]RTI-55 from human DAT expressed in HEK293 cells; format: cell-based
Sequence of Sodium-dependent dopamine transporter (Q01959 whole entry): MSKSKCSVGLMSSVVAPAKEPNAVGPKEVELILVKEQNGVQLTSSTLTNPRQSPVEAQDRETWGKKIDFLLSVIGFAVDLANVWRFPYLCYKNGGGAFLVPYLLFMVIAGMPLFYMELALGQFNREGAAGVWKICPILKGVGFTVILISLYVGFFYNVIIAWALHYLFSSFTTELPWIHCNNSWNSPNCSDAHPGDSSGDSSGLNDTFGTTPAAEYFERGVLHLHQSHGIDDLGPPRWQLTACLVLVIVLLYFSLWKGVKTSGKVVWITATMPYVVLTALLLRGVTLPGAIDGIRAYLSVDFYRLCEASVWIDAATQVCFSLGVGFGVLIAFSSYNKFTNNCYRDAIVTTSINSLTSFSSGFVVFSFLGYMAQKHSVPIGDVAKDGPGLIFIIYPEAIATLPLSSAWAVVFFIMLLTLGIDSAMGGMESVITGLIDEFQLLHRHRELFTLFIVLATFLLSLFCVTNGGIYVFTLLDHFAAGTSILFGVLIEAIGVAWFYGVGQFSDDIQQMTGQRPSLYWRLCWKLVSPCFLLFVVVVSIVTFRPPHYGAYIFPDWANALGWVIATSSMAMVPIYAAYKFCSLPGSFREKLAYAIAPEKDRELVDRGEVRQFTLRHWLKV
Method in brief: (§2)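 Nonspecific binding was defined with 5 μM mazindol. Ki was determined under standard conditions and reported as mean ± SEM of replicate assays. A value >10000 nM means less than 30% radioligand displacement at that concentration.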

[16] = molecular target: T3, Substance-K receptor (Homo sapiens) (UniProt P21452); experiment: Displacement of radioligand from neurokinin NK2 receptor assessed as 50% receptor inhibition at 10^-7 M; method in brief: as §1
T3 sequence (whole entry): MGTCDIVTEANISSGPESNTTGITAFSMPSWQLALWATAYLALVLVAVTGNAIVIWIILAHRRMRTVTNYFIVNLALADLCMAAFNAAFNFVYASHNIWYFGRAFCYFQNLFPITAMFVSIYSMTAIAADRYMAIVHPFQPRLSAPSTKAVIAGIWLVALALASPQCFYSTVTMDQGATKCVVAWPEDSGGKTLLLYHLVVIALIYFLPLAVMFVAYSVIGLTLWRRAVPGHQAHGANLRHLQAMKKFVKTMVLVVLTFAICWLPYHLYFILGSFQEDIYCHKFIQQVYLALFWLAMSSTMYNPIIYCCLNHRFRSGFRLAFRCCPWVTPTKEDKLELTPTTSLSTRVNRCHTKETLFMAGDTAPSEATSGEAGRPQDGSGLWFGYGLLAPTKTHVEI

[17] = molecular target: Cannabinoid receptor 1 (Homo sapiens) (UniProt P21554); experiment: Displacement of radioligand from cannabinoid CB1 receptor assessed as 50% receptor inhibition at 10^-7 M; method in brief: as §1
Sequence of Cannabinoid receptor 1 (Homo sapiens) (P21554 whole entry): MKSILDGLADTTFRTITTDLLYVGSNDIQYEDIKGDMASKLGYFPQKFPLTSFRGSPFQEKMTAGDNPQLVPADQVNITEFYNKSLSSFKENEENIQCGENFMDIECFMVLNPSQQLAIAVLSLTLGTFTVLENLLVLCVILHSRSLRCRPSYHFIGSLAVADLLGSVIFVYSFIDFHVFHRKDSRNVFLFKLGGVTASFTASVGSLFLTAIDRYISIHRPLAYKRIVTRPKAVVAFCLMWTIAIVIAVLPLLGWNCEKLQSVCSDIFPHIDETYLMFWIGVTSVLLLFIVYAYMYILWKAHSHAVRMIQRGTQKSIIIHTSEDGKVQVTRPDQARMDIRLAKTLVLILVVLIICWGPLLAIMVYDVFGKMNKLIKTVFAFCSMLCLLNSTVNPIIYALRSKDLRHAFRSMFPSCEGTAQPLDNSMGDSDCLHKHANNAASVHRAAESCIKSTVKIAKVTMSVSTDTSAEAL

[18] = molecular target: Mu-type opioid receptor (Homo sapiens) (UniProt P35372); experiment: Displacement of radioligand from opioid mu receptor assessed as 50% receptor inhibition at 10^-5 M; method in brief: as §1
[19] = molecular target: Sodium-dependent noradrenaline transporter (Homo sapiens, UniProt P23975); experiment: Displacement of [125I]RTI-55 from human NET expressed in HEK293 cells; format: cell-based; method in brief: as §2
Sequence of Sodium-dependent noradrenaline transporter (P23975 whole entry): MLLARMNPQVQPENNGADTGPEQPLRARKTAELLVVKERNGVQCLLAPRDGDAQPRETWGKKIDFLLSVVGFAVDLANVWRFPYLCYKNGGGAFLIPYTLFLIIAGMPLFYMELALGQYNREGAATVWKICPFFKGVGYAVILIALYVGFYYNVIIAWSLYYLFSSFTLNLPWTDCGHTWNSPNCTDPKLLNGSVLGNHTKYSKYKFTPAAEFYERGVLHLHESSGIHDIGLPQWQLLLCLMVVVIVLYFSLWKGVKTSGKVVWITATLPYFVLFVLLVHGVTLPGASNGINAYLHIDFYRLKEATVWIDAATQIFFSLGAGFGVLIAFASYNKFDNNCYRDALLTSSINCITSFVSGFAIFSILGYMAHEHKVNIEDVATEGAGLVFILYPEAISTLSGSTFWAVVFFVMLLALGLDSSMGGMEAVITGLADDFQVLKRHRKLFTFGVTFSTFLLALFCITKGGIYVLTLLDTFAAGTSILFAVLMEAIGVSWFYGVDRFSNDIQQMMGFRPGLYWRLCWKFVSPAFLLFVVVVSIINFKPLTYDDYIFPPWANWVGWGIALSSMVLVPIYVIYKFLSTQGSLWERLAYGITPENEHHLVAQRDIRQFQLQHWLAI

[20] = Displacement of radioligand from sodium channel site 2 assessed as 50% receptor inhibition at 10^-7 M; method in brief: as §1

Sequence of 5-hydroxytryptamine receptor 2A (P28223 whole entry): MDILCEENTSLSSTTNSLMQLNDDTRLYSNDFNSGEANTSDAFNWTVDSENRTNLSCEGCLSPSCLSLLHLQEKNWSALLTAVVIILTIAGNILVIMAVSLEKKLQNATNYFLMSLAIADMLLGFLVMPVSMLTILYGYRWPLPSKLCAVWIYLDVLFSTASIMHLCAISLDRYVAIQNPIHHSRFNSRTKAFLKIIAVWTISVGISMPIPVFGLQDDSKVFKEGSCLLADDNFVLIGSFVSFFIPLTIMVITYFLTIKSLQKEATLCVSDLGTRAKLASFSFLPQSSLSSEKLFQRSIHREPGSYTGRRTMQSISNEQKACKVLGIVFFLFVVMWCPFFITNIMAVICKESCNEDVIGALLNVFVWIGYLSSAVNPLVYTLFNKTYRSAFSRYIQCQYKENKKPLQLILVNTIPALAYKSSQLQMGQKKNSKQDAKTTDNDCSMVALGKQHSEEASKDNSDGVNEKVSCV

COc1cc2c(cc1OC)CN(CCCCn1cc(-c3ccc(F)cc3)c3ccccc31)CC2
5000 nM: Ki [15]
active: inhibition [4] | inhibition [6] | inhibition [8] | inhibition [9] | inhibition [10] | inhibition [11] | inhibition [12] | inhibition [13] | inhibition [18]
1270 nM: Ki [1]
inactive: inhibition [2] | inhibition [3] | inhibition [5] | inhibition [7] | inhibition [14] | inhibition [16] | inhibition [17] | inhibition [20]
> 10000 nM: Ki (D(1A) dopamine receptor)
1350 nM: Ki [19]
